How the values were obtained:
[1] = target: T1, Nitric oxide synthase, inducible (Mus musculus) (UniProt P29477); assay: Percent inhibition of Nitrite accumulation at a concentration of 10 uM was determined in RAW 264.7 cells; type: functional, cell-based
T1 sequence (whole entry): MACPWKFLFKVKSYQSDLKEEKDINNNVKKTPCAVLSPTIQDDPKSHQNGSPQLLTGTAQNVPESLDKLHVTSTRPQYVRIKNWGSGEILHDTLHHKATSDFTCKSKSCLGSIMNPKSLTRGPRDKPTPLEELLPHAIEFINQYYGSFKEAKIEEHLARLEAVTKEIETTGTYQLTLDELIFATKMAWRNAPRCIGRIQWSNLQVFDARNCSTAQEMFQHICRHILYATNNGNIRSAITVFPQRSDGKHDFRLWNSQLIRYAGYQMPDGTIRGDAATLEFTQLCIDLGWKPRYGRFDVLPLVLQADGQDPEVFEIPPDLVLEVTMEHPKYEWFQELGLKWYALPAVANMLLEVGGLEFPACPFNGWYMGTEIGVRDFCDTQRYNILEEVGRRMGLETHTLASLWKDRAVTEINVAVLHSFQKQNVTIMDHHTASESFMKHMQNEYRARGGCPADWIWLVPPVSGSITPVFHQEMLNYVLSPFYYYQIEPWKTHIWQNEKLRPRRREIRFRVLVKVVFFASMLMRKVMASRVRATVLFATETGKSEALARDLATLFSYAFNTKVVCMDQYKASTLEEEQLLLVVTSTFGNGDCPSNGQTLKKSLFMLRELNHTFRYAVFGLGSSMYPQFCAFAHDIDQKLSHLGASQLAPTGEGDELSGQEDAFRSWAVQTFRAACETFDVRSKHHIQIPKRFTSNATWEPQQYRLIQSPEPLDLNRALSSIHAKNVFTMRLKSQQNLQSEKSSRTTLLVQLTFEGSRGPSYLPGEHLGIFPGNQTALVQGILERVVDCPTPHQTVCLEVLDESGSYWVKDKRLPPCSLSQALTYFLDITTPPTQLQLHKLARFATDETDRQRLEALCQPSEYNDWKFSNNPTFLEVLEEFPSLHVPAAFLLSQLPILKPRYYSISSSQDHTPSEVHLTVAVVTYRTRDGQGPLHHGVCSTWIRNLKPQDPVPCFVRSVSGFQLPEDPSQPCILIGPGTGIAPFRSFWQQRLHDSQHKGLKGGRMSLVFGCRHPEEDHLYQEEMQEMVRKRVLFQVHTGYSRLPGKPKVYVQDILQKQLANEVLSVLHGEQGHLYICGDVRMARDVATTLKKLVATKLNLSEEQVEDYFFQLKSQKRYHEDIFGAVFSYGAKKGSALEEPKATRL
How it was run: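 Nitrite accumulation measured in RAW 264.7 cells at 2 × 10⁶/mL stimulated with E. coli LPS, with compound at 10 µM or vehicle, 37 °C, 20 h. Nitrite read fluorometrically against a sodium nitrite standard curve. Reported as mean±SEM % inhibition (n=6). One-way ANOVA followed by Dunnett's test.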

[2] = target: T2, Nitric oxide synthase, inducible (Mus musculus, UniProt P29477); assay: Inhibitory concentration required to produce 50% inhibition of the response was determined; range-0.431.12 uM; type: functional
T2 sequence (P29477 whole entry): T1 sequence (whole entry)
How it was run: (§1)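 Murine RAW 264.7 macrophages (DMEM, 10% FBS, 2 mM L-glutamine, penicillin/streptomycin) at 2 × 10⁶/mL co-incubated with E. coli LPS and test compound or vehicle, 37 °C, 20 h. Nitrite in the medium measured fluorometrically against a sodium nitrite standard curve. IC50 calculated from at least four significant concentrations and reported with 95% confidence limits. MTT reduction used to check cytotoxicity.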

[3] = target: T2, Nitric oxide synthase, inducible; assay: Inhibitory concentration required to produce 50% inhibition of the response was determined; range-0.541.16 uM; type: functional; how it was run: as §1
[4] = target: T2, Nitric oxide synthase, inducible; assay: Inhibitory concentration required to produce 50% inhibition of the response was determined; range-0.431.85 uM; type: functional; how it was run: as §1
[5] = target: T2, Nitric oxide synthase, inducible; assay: Inhibitory concentration required to produce 50% inhibition of the response was determined; range-0.811.70 uM; type: functional; how it was run: as §1
[6] = target: T2, Nitric oxide synthase, inducible; assay: Inhibitory concentration required to produce 50% inhibition of the response was determined; range-0.150.47 uM; type: functional; how it was run: as §1
[7] = target: T2, Nitric oxide synthase, inducible; assay: Inhibitory concentration required to produce 50% inhibition of the response was determined; type: functional; how it was run: as §1
[8] = target: T2, Nitric oxide synthase, inducible; assay: Inhibitory concentration required to produce 50% inhibition of the response was determined; range-0.461.81 uM; type: functional; how it was run: as §1

Row | Compound | inhibition [1] | other results
1 | COc1cc(/C=C/C(=O)c2ccc(C(F)(F)F)cc2)cc(OC)c1OC | 55.8% | –
2 | COc1ccc(/C=C/C(=O)c2ccc(F)cc2)c(OC)c1 | 55.7% | –
3 | COc1cc(OC)c(/C=C/C(=O)c2ccc(F)cc2)c(OC)c1 | 63.9% | –
4 | COc1cc(OC)c(OC)cc1/C=C/C(=O)c1ccc(F)cc1F | 81.7% | IC50 [2]: 640 nM
5 | COc1cc(OC)c(/C=C/C(=O)c2cccc(C(F)(F)F)c2)c(OC)c1 | 75% | IC50 [3]: 1840 nM
6 | COc1ccc(OC)c(/C=C/C(=O)c2ccccc2C(F)(F)F)c1 | 99% | IC50 [4]: 910 nM
7 | COc1ccc(/C=C/C(=O)c2ccc(C(F)(F)F)cc2)c(OC)c1 | 46.8% | –
8 | COc1cc(OC)c(/C=C/C(=O)c2ccc(C(F)(F)F)cc2)c(OC)c1 | 43.6% | –
9 | COc1cc(OC)c(/C=C/C(=O)c2ccccc2C(F)(F)F)c(OC)c1 | 76.3% | IC50 [5]: 1020 nM
10 | COc1ccc(OC)c(/C=C/C(=O)c2ccc(C(F)(F)F)cc2)c1 | 60.1% | –
11 | COc1cc(OC)c(OC)cc1/C=C/C(=O)c1ccccc1C(F)(F)F | 73.7% | IC50 [6]: 280 nM
12 | COc1ccc(/C=C/C(=O)c2ccc(F)cc2F)cc1OC | 52.4% | –
13 | COc1cc(OC)c(OC)cc1/C=C/C(=O)c1ccc(C(F)(F)F)cc1 | 49.3% | –
14 | COc1cc(OC)c(/C=C/C(=O)c2ccc(F)cc2F)c(OC)c1 | 59% | –
15 | COc1cc(/C=C/C(=O)c2ccc(F)cc2)cc(OC)c1OC | 94.1% | IC50 [7]: 30 nM
16 | COc1cc(OC)c(OC)cc1/C=C/C(=O)c1cccc(C(F)(F)F)c1 | 26.7% | –
17 | COc1ccc(/C=C/C(=O)c2ccccc2C(F)(F)F)c(OC)c1 | 77.5% | IC50 [8]: 840 nM
